# Results published in ChEMBL document CHEMBL5058577, “EUbOPEN Chemogenomics Library 2 (Multiplex)” (2022).
# Test system: U2OS
# Assay: Multiplex assay against U2OS
# Assay type: toxicity, cell-based
# Details: human
# Outline: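 Live cells were stained at seeding with Hoechst33342, BioTracker Green Microtubule Cytoskeleton Dye, MitoTracker Red and Annexin V Alexa Fluor 680, then imaged on a CQ1 microscope at 37°C and 5% CO2 after compound addition. CellPathfinder machine-learning gating split cells into Hoechst high-intensity objects or normal cells. Normal cells were split into healthy, pyknosed or fragmented nuclei, and pyknosed cells into mitotic or apoptotic. Tubulin, mitochondrial-mass and membrane-permeability phenotypes are per cents of healthy-nucleus cells.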
# [1] = 12 h, 1 µM, compound concentration 1 uM, replicate 1
# [2] = 12 h, 1 µM, compound concentration 1 uM, replicate 2
# [3] = 12 h, 10 µM, compound concentration 10 uM, replicate 1
# [4] = 12 h, 10 µM, compound concentration 10 uM, replicate 2
# [5] = 24 h, 1 µM, compound concentration 1 uM, replicate 1
# [6] = 24 h, 1 µM, compound concentration 1 uM, replicate 2
# [7] = 24 h, 10 µM, compound concentration 10 uM, replicate 1
# [8] = 24 h, 10 µM, compound concentration 10 uM, replicate 2
# [9] = 48 h, 1 µM, compound concentration 1 uM, replicate 1
# [10] = 48 h, 1 µM, compound concentration 1 uM, replicate 2
# [11] = 48 h, 10 µM, compound concentration 10 uM, replicate 1
# [12] = 48 h, 10 µM, compound concentration 10 uM, replicate 2
smiles,measurement,setting,value
O=C1[C@H](Cc2ccc(O)cc2)N2C(=O)CCN(C(=O)NCc3ccccc3)[C@H]2CN1Cc1cccc2ccccc12,Population Apoptotic (%),[1],91%
same,Population Fragmented Nuclei (%),[1],13%
same,Population Healthy Nuclei (%),[1],74%
same,Population Hoechst High Intensity Objects (%),[1],4%
same,Population Membrane Permeable-Phenotype (%),[1],4%
same,Population Mitochondria Different-Phenotype (%),[1],1%
same,Population Mitotic Cells (%),[1],8%
same,Population Normal (%),[1],96%
same,Population Pyknosed Nuclei (%),[1],12%
same,Population Tubulin-Different-Phenotype (%),[1],1%
same,Total Cell Count,[1],200
same,Population Apoptotic (%),[2],84%
same,Population Fragmented Nuclei (%),[2],21%
same,Population Healthy Nuclei (%),[2],66%
same,Population Hoechst High Intensity Objects (%),[2],0%
same,Population Membrane Permeable-Phenotype (%),[2],5%
same,Population Mitochondria Different-Phenotype (%),[2],8%
same,Population Mitotic Cells (%),[2],15%
same,Population Normal (%),[2],99%
same,Population Pyknosed Nuclei (%),[2],11%
same,Population Tubulin-Different-Phenotype (%),[2],4%
same,Total Cell Count,[2],113
same,Population Apoptotic (%),[3],60%
same,Population Fragmented Nuclei (%),[3],32%
same,Population Healthy Nuclei (%),[3],50%
same,Population Hoechst High Intensity Objects (%),[3],3%
same,Population Membrane Permeable-Phenotype (%),[3],55%
same,Population Mitochondria Different-Phenotype (%),[3],35%
same,Population Mitotic Cells (%),[3],40%
same,Population Normal (%),[3],96%
same,Population Pyknosed Nuclei (%),[3],17%
same,Population Tubulin-Different-Phenotype (%),[3],55%
same,Total Cell Count,[3],207
same,Population Apoptotic (%),[4],72%
same,Population Fragmented Nuclei (%),[4],19%
same,Population Healthy Nuclei (%),[4],67%
same,Population Hoechst High Intensity Objects (%),[4],6%
same,Population Membrane Permeable-Phenotype (%),[4],38%
same,Population Mitochondria Different-Phenotype (%),[4],47%
same,Population Mitotic Cells (%),[4],27%
same,Population Normal (%),[4],93%
same,Population Pyknosed Nuclei (%),[4],13%
same,Population Tubulin-Different-Phenotype (%),[4],43%
same,Total Cell Count,[4],88
same,Population Apoptotic (%),[5],80%
same,Population Fragmented Nuclei (%),[5],13%
same,Population Healthy Nuclei (%),[5],73%
same,Population Hoechst High Intensity Objects (%),[5],2%
same,Population Membrane Permeable-Phenotype (%),[5],4%
same,Population Mitochondria Different-Phenotype (%),[5],1%
same,Population Mitotic Cells (%),[5],19%
same,Population Normal (%),[5],97%
same,Population Pyknosed Nuclei (%),[5],13%
same,Population Tubulin-Different-Phenotype (%),[5],2%
same,Total Cell Count,[5],242
same,Population Apoptotic (%),[6],88%
same,Population Fragmented Nuclei (%),[6],14%
same,Population Healthy Nuclei (%),[6],71%
same,Population Hoechst High Intensity Objects (%),[6],1%
same,Population Membrane Permeable-Phenotype (%),[6],7%
same,Population Mitochondria Different-Phenotype (%),[6],5%
same,Population Mitotic Cells (%),[6],11%
same,Population Normal (%),[6],98%
same,Population Pyknosed Nuclei (%),[6],14%
same,Population Tubulin-Different-Phenotype (%),[6],4%
same,Total Cell Count,[6],127
same,Population Apoptotic (%),[7],65%
same,Population Fragmented Nuclei (%),[7],34%
same,Population Healthy Nuclei (%),[7],42%
same,Population Hoechst High Intensity Objects (%),[7],3%
same,Population Membrane Permeable-Phenotype (%),[7],25%
same,Population Mitochondria Different-Phenotype (%),[7],23%
same,Population Mitotic Cells (%),[7],34%
same,Population Normal (%),[7],96%
same,Population Pyknosed Nuclei (%),[7],22%
same,Population Tubulin-Different-Phenotype (%),[7],25%
same,Total Cell Count,[7],214
same,Population Apoptotic (%),[8],85%
same,Population Fragmented Nuclei (%),[8],29%
same,Population Healthy Nuclei (%),[8],54%
same,Population Hoechst High Intensity Objects (%),[8],5%
same,Population Membrane Permeable-Phenotype (%),[8],36%
same,Population Mitochondria Different-Phenotype (%),[8],38%
same,Population Mitotic Cells (%),[8],14%
same,Population Normal (%),[8],94%
same,Population Pyknosed Nuclei (%),[8],16%
same,Population Tubulin-Different-Phenotype (%),[8],42%
same,Total Cell Count,[8],91
same,Population Apoptotic (%),[9],81%
same,Population Fragmented Nuclei (%),[9],15%
same,Population Healthy Nuclei (%),[9],73%
same,Population Hoechst High Intensity Objects (%),[9],3%
same,Population Membrane Permeable-Phenotype (%),[9],2%
same,Population Mitochondria Different-Phenotype (%),[9],2%
same,Population Mitotic Cells (%),[9],18%
same,Population Normal (%),[9],96%
same,Population Pyknosed Nuclei (%),[9],11%
same,Population Tubulin-Different-Phenotype (%),[9],3%
same,Total Cell Count,[9],326
same,Population Apoptotic (%),[10],95%
same,Population Fragmented Nuclei (%),[10],16%
same,Population Healthy Nuclei (%),[10],67%
same,Population Hoechst High Intensity Objects (%),[10],5%
same,Population Membrane Permeable-Phenotype (%),[10],3%
same,Population Mitochondria Different-Phenotype (%),[10],0%
same,Population Mitotic Cells (%),[10],4%
same,Population Normal (%),[10],94%
same,Population Pyknosed Nuclei (%),[10],15%
same,Population Tubulin-Different-Phenotype (%),[10],5%
same,Total Cell Count,[10],168
same,Population Apoptotic (%),[11],82%
same,Population Fragmented Nuclei (%),[11],37%
same,Population Healthy Nuclei (%),[11],43%
same,Population Hoechst High Intensity Objects (%),[11],5%
same,Population Membrane Permeable-Phenotype (%),[11],28%
same,Population Mitochondria Different-Phenotype (%),[11],16%
same,Population Mitotic Cells (%),[11],17%
same,Population Normal (%),[11],94%
same,Population Pyknosed Nuclei (%),[11],19%
same,Population Tubulin-Different-Phenotype (%),[11],19%
same,Total Cell Count,[11],252
same,Population Apoptotic (%),[12],81%
same,Population Fragmented Nuclei (%),[12],33%
same,Population Healthy Nuclei (%),[12],46%
same,Population Hoechst High Intensity Objects (%),[12],4%
same,Population Membrane Permeable-Phenotype (%),[12],22%
same,Population Mitochondria Different-Phenotype (%),[12],20%
same,Population Mitotic Cells (%),[12],18%
same,Population Normal (%),[12],95%
same,Population Pyknosed Nuclei (%),[12],20%
same,Population Tubulin-Different-Phenotype (%),[12],18%
same,Total Cell Count,[12],111
